Laboratory results: ChEMBL document CHEMBL4251710, “Antibacterial Muraymycins from Mutant Strains of Streptomyces sp. NRRL 30471” (J Nat Prod, 2018)
pIC50: −log10 of the molar value. ≈ marks a conversion by molar mass, not a printed value.

What was measured:
[1] = target: T1, Phospho-N-acetylmuramoyl-pentapeptide-transferase (Staphylococcus aureus, UniProt P0C1R8); assay: Inhibition of Staphylococcus aureus MraY expressed in Escherichia coli membrane using Park's nucleotide as substrate pretreated for 30 mins followed by substrate addition measured up to 2 mins by fluorescence assay; type: cell membranes
T1 sequence (P0C1R8 whole entry): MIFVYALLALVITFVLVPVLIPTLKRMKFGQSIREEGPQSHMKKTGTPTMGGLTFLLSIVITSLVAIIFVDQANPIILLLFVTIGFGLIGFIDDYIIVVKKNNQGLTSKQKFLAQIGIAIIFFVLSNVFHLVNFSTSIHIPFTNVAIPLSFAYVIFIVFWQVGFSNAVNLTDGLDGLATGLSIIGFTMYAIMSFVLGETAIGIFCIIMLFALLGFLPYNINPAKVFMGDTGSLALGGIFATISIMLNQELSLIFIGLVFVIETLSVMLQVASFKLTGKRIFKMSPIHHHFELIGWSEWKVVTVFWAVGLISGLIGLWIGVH

[2] = target: T2, Phospho-N-acetylmuramoyl-pentapeptide-transferase (Aquifex aeolicus (strain VF5), UniProt O66465); assay: Inhibition of Aquifex aeolicus MraY expressed in Escherichia coli C41(DE3) using Park's nucleotide as substrate pretreated for 30 mins followed by substrate addition measured up to 2 mins by fluorescence assay
T2 sequence (O66465 whole entry): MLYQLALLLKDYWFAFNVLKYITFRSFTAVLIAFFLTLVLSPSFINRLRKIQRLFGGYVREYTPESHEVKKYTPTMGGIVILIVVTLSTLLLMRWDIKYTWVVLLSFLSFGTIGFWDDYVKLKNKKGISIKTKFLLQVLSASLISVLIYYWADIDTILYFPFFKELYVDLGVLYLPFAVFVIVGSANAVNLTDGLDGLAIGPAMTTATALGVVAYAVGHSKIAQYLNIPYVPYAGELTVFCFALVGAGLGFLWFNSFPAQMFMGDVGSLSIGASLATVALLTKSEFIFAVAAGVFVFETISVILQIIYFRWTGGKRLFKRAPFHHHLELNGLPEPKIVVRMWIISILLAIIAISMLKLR
Method in brief: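 Purified His-MBP-tagged AaMraY was expressed in E. coli C41(DE3), extracted with DDM, purified on cobalt resin, protease-cleaved and gel-filtered in DM. The enzyme (1 μL at 0.1 mg/mL) was preincubated 30 min at room temperature with inhibitor, undecaprenyl phosphate, pH 7.5 Tris, KCl, MgCl2, 0.1% Triton X-100 and 0–5% DMSO. Dansylated Park's nucleotide was then added. Fluorescence (ex 355/em 520 nm) was followed, and the rate was taken from a linear fit over 0–2 min.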

Staphylococcus aureus [3] = assay: Antimicrobial activity against Staphylococcus aureus subsp. aureus str. Newman after 16 hrs by resazurin dye based assay; type: functional
Method in brief: (§1)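 Overnight cultures (16 h, 37 °C) were diluted 1000-fold, grown to OD600 0.4, then diluted 1000-fold again. Cells were exposed to serially diluted compound from a top final concentration of 256 or 32 μg/mL, against a 1% DMSO or water control. Plates were incubated 16 h at 37 °C, read at OD600 normalised to control, then given resazurin for 3 h. The MIC was the lowest concentration inhibiting growth.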

Escherichia coli [4] = assay: Antimicrobial activity against tolC deficient Escherichia coli JW5503 after 16 hrs by resazurin dye based assay; type: functional; conditions: JW5503, 16 h; method in brief: as §1
Escherichia coli [5] = assay: Antimicrobial activity against Escherichia coli BL21(DE3) after 16 hrs by resazurin dye based assay; type: functional; method in brief: as §1
Escherichia coli [6] = assay: Antimicrobial activity against Escherichia coli harboring imp mutant; type: functional
Staphylococcus aureus [7] = assay: Antimicrobial activity against Staphylococcus aureus infected in mouse; type: functional

SMILES: CO[C@H]1[C@H](O[C@H]([C@H]2O[C@@H](n3ccc(=O)[nH]c3=O)[C@H](O)[C@@H]2O)[C@H](NCCCNC(=O)[C@@H](NC(=O)[C@@H](NC(=O)N[C@H](C(=O)O)C(C)C)[C@@H]2CCNC(=N)N2)[C@@H](OC(=O)CCCCCCCCCCC(C)C)C(C)C)C(=O)O)O[C@H](CN)[C@H]1O
- pIC50 [1]: 10.66
- pIC50 [2]: 9.49
- MIC (Staphylococcus aureus [3]): 6 µg/mL (≈ 5.19 µM)
- MIC (Escherichia coli [4]): 2 µg/mL (≈ 1.73 µM)
- MIC (Escherichia coli [5]): 32 µg/mL (≈ 27.7 µM)

SMILES: CO[C@H]1[C@H](O[C@H]([C@H]2O[C@@H](n3ccc(=O)[nH]c3=O)[C@H](O)[C@@H]2O)[C@H](NCCCNC(=O)[C@@H](NC(=O)[C@@H](NC(=O)N[C@H](C(=O)O)C(C)C)[C@@H]2CCNC(=N)N2)[C@@H](OC(=O)CCCCCCCCCCCCC(C)C)C(C)C)C(=O)O)O[C@H](CN)[C@H]1O
- pIC50 [1]: 11.40
- MIC (Staphylococcus aureus [3]): 2 µg/mL (≈ 1.69 µM)
- MIC (Escherichia coli [4]): 4 µg/mL (≈ 3.38 µM)
- MIC (Escherichia coli [5]): 64 µg/mL (≈ 54 µM)

SMILES: CO[C@H]1[C@H](O[C@H]([C@H]2O[C@@H](n3ccc(=O)[nH]c3=O)[C@H](O)[C@@H]2O)[C@H](NCCCNC(=O)[C@@H](NC(=O)[C@@H](NC(=O)N[C@H](C(=O)O)C(C)C)[C@@H]2CCNC(=N)N2)[C@@H](O)C(C)C)C(=O)O)O[C@H](CNC(C)=O)[C@H]1O
- pIC50 [1]: 10.03
- pIC50 [2]: 8.74
- MIC (Staphylococcus aureus [3]): > 32 µg/mL
- MIC (Escherichia coli [4]): 16 µg/mL (≈ 16.2 µM)
- MIC (Escherichia coli [5]): 256 µg/mL (≈ 259 µM)

SMILES: CO[C@H]1[C@H](O[C@H]([C@H]2O[C@@H](n3ccc(=O)[nH]c3=O)[C@H](O)[C@@H]2O)[C@H](NCCCNC(=O)[C@@H](NC(=O)[C@@H](NC(=O)N[C@H](C(=O)O)C(C)C)[C@@H]2CCNC(=N)N2)[C@@H](O)C(C)C)C(=O)O)O[C@H](CN)[C@H]1O
- pIC50 [1]: 10.80
- pIC50 [2]: 9.46
- MIC (Staphylococcus aureus [3]): > 32 µg/mL
- MIC (Escherichia coli [4]): 1 µg/mL (≈ 1.06 µM)
- MIC (Escherichia coli [5]): 8 µg/mL (≈ 8.46 µM)

SMILES: CO[C@H]1[C@H](O[C@H]([C@H]2O[C@@H](n3ccc(=O)[nH]c3=O)[C@H](O)[C@@H]2O)[C@H](NCCCNC(=O)[C@@H](NC(=O)[C@@H](NC(=O)N[C@H](C(=O)O)C(C)C)[C@@H]2CCNC(=N)N2)[C@@H](OC(=O)CCCCCCCCCCCCN(O)C(=N)N)C(C)C)C(=O)O)O[C@H](CN)[C@H]1O
- MIC (Escherichia coli [6]): < 0.03 µg/mL
- ED50 (Staphylococcus aureus [7]): 1.1 mg/kg
